# Records with an inconclusive call do not appear. The source made the active and inactive calls.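 Rule for the calls: active = compound whose fitted half-maximal concentration, in every repeat run, is at most twice the top dose tested; inconclusive = repeat runs disagree, or a flat or poor curve fit; inactive = every repeat run called inactive.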
# Columns and labels:
# [1] = test system: C. albicans CaCi-2 growth, Alamar Blue fluorescence, 48 h; test: single-agent growth inhibition of C. albicans CaCi-2, dose response, CaCi-2 strain, plate reader, dry powder (AID 602190)
# In short: (§1)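 Material – Candida albicans strain CaCi-2, a fluconazole-resistant clinical isolate · Quantity – inoculum OD600 0.00015 · Dosing – test compounds in a dose-response series · Incubation – 48 h static exposure at 37 °C, 2 h Alamar Blue · Technique – Alamar Blue fluorescence · Measure – growth inhibition from lowered fluorescence · Control set – amphotericin 10 µM positive control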
# [2] = as above; conditions: C. albicans CaCi-2 growth, Alamar Blue fluorescence, 48 h; at 26 µM (top of the series)
# In short: as §1
Structure (SMILES),AC50 [1],"activity change, negative = inhibition [2]"
O=C(Nc1nnc(-c2ccc3c(c2)CCCC3)o1)c1ccccc1,17.6 µM,–
Oc1c(C(c2ccccc2Cl)N2CCCCC2)ccc2cccnc12 (stereo unspecified),8.88 µM,–
NC(=O)c1cccc(C(=O)Nc2nc(-c3ccc4c(c3)CCCC4)cs2)c1,–,4.94% (inactive)
O=C(Nc1nnc(-c2ccc3c(c2)CCCC3)o1)c1ccc(Cl)cc1Cl,17.9 µM,–
Cc1cc(C)n(-c2nc3ccccc3c(=O)n2OCC#N)n1,6.87 µM,–
Oc1c(C(c2ccc(Cl)cc2)N2CCCC2)ccc2cccnc12 (stereo unspecified),5.03 µM,–
CCOC(=O)N1C(=O)C2(CCCCC2)N(c2ccc(C)cc2)C1=S,4.29 µM,–
Cc1ccc(C(=O)Nc2nnc(-c3ccccc3)o2)cc1C,–,-9.38% (inactive)
C/C(=N\NC(=O)c1cc2ccccc2cc1O)c1ccccn1,6.11 µM,–
Oc1c(CN2CCN(c3ccccc3)CC2)cc(Cl)c2cccnc12,2.72 µM,–
C=CCNC(=S)N/N=C(\C)c1ccccn1,–,-68% (inactive)
Cc1ccc(-c2nc3c(Cl)cc(Cl)cc3c(=O)n2O)cc1,–,-45% (inactive)
O=C(Nc1nc(-c2ccccn2)cs1)c1ccccc1,–,6.07% (inactive)
CN1CCN(C(c2ccc(C(F)(F)F)cc2)c2ccc3cccnc3c2O)CC1 (stereo unspecified),4.75 µM,–
O=C(Nc1nc(-c2ccccc2)cs1)c1ccc(Br)s1,–,-11.8% (inactive)
O=C(Nc1nc(-c2ccccn2)cs1)c1ccc(Br)s1,5.53 µM,–
Oc1c(CN2CCc3ccccc3C2)cc(Cl)c2cccnc12,1.57 µM,–
O=C(Nc1nc(-c2ccc3c(c2)CCCC3)cs1)c1ccccc1,–,-18.1% (inactive)
O=C(Oc1c(Cl)cc(Cl)c2cccnc12)c1ccco1,0.708 µM,–
O=C(Nc1nc(-c2ccccn2)cs1)c1ccc(Cl)s1,6.89 µM,–
O=C(NNC(=S)Nc1ccc(Cl)c(Cl)c1)c1ccccn1,13 µM,–

# From PubChem BioAssay AID602190 (Broad Institute, 2012)
